Data: ChEMBL document CHEMBL1146278, “Design and synthesis of substrate-mimic inhibitors of mycothiol-S-conjugate amidase from Mycobacterium tuberculosis” (Bioorg Med Chem Lett, 2007)

Target: T1, Mycothiol S-conjugate amidase (Mycobacterium tuberculosis) (UniProt P9WJN1)
T1 sequence (whole entry): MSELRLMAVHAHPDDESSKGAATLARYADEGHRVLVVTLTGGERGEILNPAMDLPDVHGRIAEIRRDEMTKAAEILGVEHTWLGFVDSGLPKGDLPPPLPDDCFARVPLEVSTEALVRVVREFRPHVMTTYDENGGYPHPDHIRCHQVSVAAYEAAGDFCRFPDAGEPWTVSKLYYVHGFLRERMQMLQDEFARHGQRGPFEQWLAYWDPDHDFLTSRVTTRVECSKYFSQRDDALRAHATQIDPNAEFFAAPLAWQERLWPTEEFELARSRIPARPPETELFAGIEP
Assay: Inhibition of Mycobacterium tuberculosis MCA at 50 uM
Outline: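 Recombinant MCA was assayed by fluorescence-detected HPLC, with mycothiol bimane (MSmB) or its cyclohexyl thioglycoside analog as substrate. Inhibitors were screened at 100 and 50 μM, and the reported values are at a final 50 μM. Each value is the mean of two experiments. Below 10% inhibition was scored as no inhibition.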

Structure (SMILES) | inhibition
O=C(N[C@H]1[C@@H](O[C@@H]2C[C@](O)(CO)C[C@@H](O)[C@H]2O)O[C@H](CO)[C@@H](O)[C@@H]1O)C1CC1 | 13%
Cc1onc(-c2c(F)cccc2Cl)c1C(=O)N[C@H]1[C@@H](O[C@@H]2C[C@](O)(CO)C[C@@H](O)[C@H]2O)O[C@H](CO)[C@@H](O)[C@@H]1O | < 10%
O=C(N[C@H]1[C@@H](O[C@@H]2C[C@](O)(CO)C[C@@H](O)[C@H]2O)O[C@H](CO)[C@@H](O)[C@@H]1O)c1ccc2ccccc2c1 | 13%
O=C(N[C@H]1[C@@H](O[C@@H]2C[C@](O)(CO)C[C@@H](O)[C@H]2O)O[C@H](CO)[C@@H](O)[C@@H]1O)c1ccncc1 | 46%
CCCc1c(C(=O)N[C@H]2[C@@H](O[C@@H]3C[C@](O)(CO)C[C@@H](O)[C@H]3O)O[C@H](CO)[C@@H](O)[C@@H]2O)cnn1-c1cc(Cl)cc(Cl)c1 | 26%
O=C(N[C@H]1[C@@H](O[C@@H]2C[C@](O)(CO)C[C@@H](O)[C@H]2O)O[C@H](CO)[C@@H](O)[C@@H]1O)c1ccc(C(F)(F)F)cc1 | 16%
O=C(N[C@H]1[C@@H](O[C@@H]2C[C@](O)(CO)C[C@@H](O)[C@H]2O)O[C@H](CO)[C@@H](O)[C@@H]1O)c1cccs1 | 13%
O=C(N[C@H]1[C@@H](O[C@@H]2C[C@](O)(CO)C[C@@H](O)[C@H]2O)O[C@H](CO)[C@@H](O)[C@@H]1O)c1ccco1 | 15%
CCCSc1cc(C(=O)N[C@H]2[C@@H](O[C@@H]3C[C@](O)(CO)C[C@@H](O)[C@H]3O)O[C@H](CO)[C@@H](O)[C@@H]2O)ccn1 | 15%
CN(C)c1ccc(C(=O)N[C@H]2[C@@H](O[C@@H]3C[C@](O)(CO)C[C@@H](O)[C@H]3O)O[C@H](CO)[C@@H](O)[C@@H]2O)cc1 | 44%
O=C(N[C@H]1[C@@H](O[C@@H]2C[C@](O)(CO)C[C@@H](O)[C@H]2O)O[C@H](CO)[C@@H](O)[C@@H]1O)c1ccc2ccsc2c1 | < 10%
CC(C)S(=O)(=O)c1csc(C(=O)N[C@H]2[C@@H](O[C@@H]3C[C@](O)(CO)C[C@@H](O)[C@H]3O)O[C@H](CO)[C@@H](O)[C@@H]2O)c1Cl | 11%
O=C(N[C@H]1[C@@H](O[C@@H]2C[C@](O)(CO)C[C@@H](O)[C@H]2O)O[C@H](CO)[C@@H](O)[C@@H]1O)c1cccnc1Sc1ccc(Cl)cc1 | 10%
O=C(N[C@H]1[C@@H](O[C@@H]2C[C@](O)(CO)C[C@@H](O)[C@H]2O)O[C@H](CO)[C@@H](O)[C@@H]1O)c1ccc([N+](=O)[O-])cc1 | 15%
